Test results from ChEMBL document CHEMBL1154044, “5-Nitro-2-furyl derivative actives against Trypanosoma cruzi: preliminary in vivo studies” (Eur J Med Chem, 2009).

Columns and labels:
Mus musculus [1] = assay: Toxicity in CD1 mouse kidney at 300 mg/kg, ip after 3 days by histological study; assay type: organism-based; set-up: dose 300 mg/kg, route intraperitoneal; settings: in vivo, 72 h
Summary of the method: (§1)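 Healthy female CD1 mice (20–22 g), 5–7 per group, given a single oral (intragastric) or i.p. dose in saline:Tween 80 (4:1) vehicle. Sacrificed on day 3 after ether anaesthesia. Organs fixed in 10% aqueous formalin for histology. Scored against untreated animals from no change to +++ (many changes).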

Mus musculus [2] = assay: Toxicity in CD1 mouse brain at 300 mg/kg, ip after 3 days by histological study; assay type: organism-based; set-up: dose 300 mg/kg, route intraperitoneal; settings: in vivo, 72 h; summary of the method: as §1
Mus musculus [3] = assay: Toxicity in CD1 mouse assessed as glutamic-oxalacetate transaminase level at 450 mg/kg, po after 3 days; assay type: organism-based; set-up: dose 450 mg/kg, route oral; settings: in vivo, 72 h
Summary of the method: (§2)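 Healthy female CD1 mice (5–7 per group) received a single oral dose of 450 mg/kg or an i.p. dose of 300 mg/kg, with vehicle controls. On day 3 they were sacrificed under ether anaesthesia. Blood was drawn from the subclavian artery and kept at 0 °C in EDTA or heparin. Leukocytes, haemoglobin, haematocrit, GPT and GOT were measured within 24 h and compared with normal ranges.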

Mus musculus [4] = assay: Toxicity in CD1 mouse assessed as hematocrite level at 450 mg/kg, po after 3 days; assay type: organism-based; set-up: dose 450 mg/kg, route oral; settings: in vivo, 72 h; summary of the method: as §2
Mus musculus [5] = assay: Toxicity in CD1 mouse assessed as haemoglobin level at 300 mg/kg, ip after 3 days; assay type: organism-based; set-up: dose 300 mg/kg, route intraperitoneal; settings: in vivo, 72 h; summary of the method: as §2
Mus musculus [6] = assay: Toxicity in CD1 mouse assessed as survival at 450 mg/kg, po after 3 days; assay type: organism-based; set-up: dose 450 mg/kg, route oral; settings: in vivo, 72 h
Summary of the method: (§3)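 Healthy 2-month-old female CD1 mice (20–22 g), groups of 5–7, given one oral dose by intragastric syringe or one i.p. injection. Compound suspended in saline:Tween 80 (4:1) with sonication just before dosing; vehicle-treated controls included. Weighed and observed daily over 3 days for skin, physical aspect, activity and faeces; survival recorded at day 3.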

Mus musculus [7] = assay: Toxicity in CD1 mouse assessed as glutamic-oxalacetate transaminase level at 300 mg/kg, ip after 3 days; assay type: organism-based; set-up: dose 300 mg/kg, route intraperitoneal; settings: in vivo, 72 h; summary of the method: as §2
Mus musculus [8] = assay: Toxicity in CD1 mouse intestine at 450 mg/kg, po after 3 days by histological study; assay type: organism-based; set-up: dose 450 mg/kg, route oral; settings: in vivo, 72 h; summary of the method: as §1
Mus musculus [9] = assay: Toxicity in CD1 mouse assessed as glutamic-pyruvate transaminase level at 450 mg/kg, po after 3 days; assay type: organism-based; set-up: dose 450 mg/kg, route oral; settings: in vivo, 72 h; summary of the method: as §2
Mus musculus [10] = assay: Toxicity in CD1 mouse heart at 450 mg/kg, po after 3 days by histological study; assay type: organism-based; set-up: dose 450 mg/kg, route oral; settings: in vivo, 72 h; summary of the method: as §1
Mus musculus [11] = assay: Toxicity in CD1 mouse assessed as haemoglobin level at 450 mg/kg, po after 3 days; assay type: organism-based; set-up: dose 450 mg/kg, route oral; settings: in vivo, 72 h; summary of the method: as §2
Mus musculus [12] = assay: Toxicity in CD1 mouse assessed as leukocyte level at 450 mg/kg, po after 3 days; assay type: organism-based; set-up: dose 450 mg/kg, route oral; settings: in vivo, 72 h; summary of the method: as §2
Mus musculus [13] = assay: Toxicity in CD1 mouse liver at 300 mg/kg, ip after 3 days by histological study; assay type: organism-based; set-up: dose 300 mg/kg, route intraperitoneal; settings: in vivo, 72 h; summary of the method: as §1
Mus musculus [14] = assay: Toxicity in CD1 mouse heart at 300 mg/kg, ip after 3 days by histological study; assay type: organism-based; set-up: dose 300 mg/kg, route intraperitoneal; settings: in vivo, 72 h; summary of the method: as §1
Mus musculus [15] = assay: Toxicity in CD1 mouse assessed as hematocrite level at 300 mg/kg, ip after 3 days; assay type: organism-based; set-up: dose 300 mg/kg, route intraperitoneal; settings: in vivo, 72 h; summary of the method: as §2
Mus musculus [16] = assay: Toxicity in CD1 mouse intestine at 300 mg/kg, ip after 3 days by histological study; assay type: organism-based; set-up: dose 300 mg/kg, route intraperitoneal; settings: in vivo, 72 h; summary of the method: as §1
Mus musculus [17] = assay: Toxicity in CD1 mouse assessed as glutamic-pyruvate transaminase level at 300 mg/kg, ip after 3 days; assay type: organism-based; set-up: dose 300 mg/kg, route intraperitoneal; settings: in vivo, 72 h; summary of the method: as §2
Mus musculus [18] = assay: Toxicity in CD1 mouse brain at 450 mg/kg, po after 3 days by histological study; assay type: organism-based; set-up: dose 450 mg/kg, route oral; settings: in vivo, 72 h; summary of the method: as §1
Mus musculus [19] = assay: Toxicity in CD1 mouse lung at 300 mg/kg, ip after 3 days by histological study; assay type: organism-based; set-up: dose 300 mg/kg, route intraperitoneal; settings: in vivo, 72 h; summary of the method: as §1
Mus musculus [20] = assay: Toxicity in CD1 mouse assessed as decrease in weight respect to day zero at 300 mg/kg, ip after 3 days; assay type: organism-based; set-up: dose 300 mg/kg, route intraperitoneal; scale not given: the % may be the effect or the level left; settings: in vivo, 72 h
Summary of the method: (§4)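 Healthy 2-month-old female CD1 mice (20–22 g, 5–7 per group) received one dose. Oral doses of 450 or 300 mg/kg were given by intragastric syringe; i.p. doses of 300 or 150 mg/kg by injection. Drugs were suspended in saline:Tween 80 (4:1), and a vehicle-only control was included. Mice were weighed and observed daily for 3 days. Weight change is expressed as percent relative to day zero.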

Mus musculus [21] = assay: Toxicity in CD1 mouse lung at 450 mg/kg, po after 3 days by histological study; assay type: organism-based; set-up: dose 450 mg/kg, route oral; settings: in vivo, 72 h; summary of the method: as §1
Mus musculus [22] = assay: Toxicity in CD1 mouse liver at 450 mg/kg, po after 3 days by histological study; assay type: organism-based; set-up: dose 450 mg/kg, route oral; settings: in vivo, 72 h; summary of the method: as §1
Mus musculus [23] = assay: Toxicity in CD1 mouse kidney at 450 mg/kg, po after 3 days by histological study; assay type: organism-based; set-up: dose 450 mg/kg, route oral; settings: in vivo, 72 h; summary of the method: as §1
Mus musculus [24] = assay: Toxicity in CD1 mouse assessed as increase in weight respect to day zero at 450 mg/kg, po after 3 days; settings: in vivo, 72 h
Trypanosoma cruzi = assay: Growth inhibition of Trypanosoma cruzi Tulahuen 2 epimastigote at 5 uM after 5 days; assay type: functional; settings: Trypanosoma cruzi, Tulahuen 2, 120 h; read-out: GI
Mus musculus [25] = assay: Toxicity in CD1 mouse assessed as leukocyte level at 300 mg/kg, ip after 3 days; assay type: organism-based; set-up: dose 300 mg/kg, route intraperitoneal; settings: in vivo, 72 h; summary of the method: as §2
Mus musculus [26] = assay: Toxicity in CD1 mouse assessed as decrease in weight respect to day zero at 450 mg/kg, po after 3 days; assay type: organism-based; set-up: dose 450 mg/kg, route oral; scale not given: the % may be the effect or the level left; settings: in vivo, 72 h; summary of the method: as §4
Mus musculus [27] = assay: Toxicity in CD1 mouse assessed as decrease in weight respect to day zero at 300 mg/kg, po after 3 days; assay type: organism-based; set-up: dose 300 mg/kg, route oral; scale not given: the % may be the effect or the level left; settings: in vivo, 72 h; summary of the method: as §4
Mus musculus [28] = assay: Toxicity in CD1 mouse assessed as survival at 300 mg/kg, ip after 3 days; assay type: organism-based; set-up: dose 300 mg/kg, route intraperitoneal; settings: in vivo, 72 h; summary of the method: as §3
Mus musculus [29] = assay: Toxicity in CD1 mouse assessed as survival at 300 mg/kg, po after 3 days; assay type: organism-based; set-up: dose 300 mg/kg, route oral; settings: in vivo, 72 h; summary of the method: as §3

Row | Compound | Activity (Mus musculus [1]) | Activity (Mus musculus [2]) | Activity (Mus musculus [3]) [IU/L] | Activity (Mus musculus [4]) [%] | Activity (Mus musculus [5]) [g/dL] | Activity (Mus musculus [6]) | Activity (Mus musculus [7]) [IU/L] | Activity (Mus musculus [8]) | Activity (Mus musculus [9]) [IU/L] | Activity (Mus musculus [10]) | Activity (Mus musculus [11]) [g/dL] | Activity (Mus musculus [12]) [µL⁻¹] | Activity (Mus musculus [13]) | Activity (Mus musculus [14]) | Activity (Mus musculus [15]) [%] | Activity (Mus musculus [16]) | Activity (Mus musculus [17]) [IU/L] | Activity (Mus musculus [18]) | Activity (Mus musculus [19]) | Activity (Mus musculus [20]) [%] | other results
1 | CCCCCCOC(=O)N/N=C/c1ccc([N+](=O)[O-])o1 | Non-toxic | Non-toxic | 192 | 34.4 | 12.3 | Non-toxic | 140 | Non-toxic | 34 | Non-toxic | 10.6 | 2700 | Toxic | Non-toxic | 38.7 | Non-toxic | 32 | Non-toxic | Non-toxic | 0 | Activity (Mus musculus [21]): Non-toxic; Activity (Mus musculus [22]): Toxic; Activity (Mus musculus [23]): Non-toxic; Activity (Mus musculus [24]): 3%; inhibition of growth at 5 µM (Trypanosoma cruzi): 93%; Activity (Mus musculus [25]): 4900 µL⁻¹
2 | CC1CS(=O)(=O)CCN1/N=C/c1ccc([N+](=O)[O-])o1 (stereo not given) [NIFURTIMOX] | Non-toxic | Non-toxic | 162 | 42.4 | 13.2 | Non-toxic | 177 | Non-toxic | 49 | Non-toxic | 13.5 | 6700 | Toxic | Non-toxic | 39.3 | Non-toxic | 32.5 | Non-toxic | Non-toxic | 3 | Activity (Mus musculus [26]): 6%; Activity (Mus musculus [27]): 0%; Activity (Mus musculus [28]): Non-toxic; Activity (Mus musculus [29]): Non-toxic; Activity (Mus musculus [21]): Non-toxic; Activity (Mus musculus [22]): Toxic; Activity (Mus musculus [23]): Toxic; inhibition of growth at 5 µM (Trypanosoma cruzi): 46%; Activity (Mus musculus [25]): 5100 µL⁻¹
